Measurements from article PMC9298314 (The Febs Journal, 2021).
Peptide text beside a SMILES is read from it.

Key:
MDA‐MB‐231 [1] = experiment: CellTiter‐Blue cell viability assay; assay type: cell-based, human; settings: read-out: IC50 (µM) MDA‐MB‐231, 24 h, peptide 0.01 to 100 µM, serum‐free medium
Summary of the method: (§1)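 Cells were seeded per mL as follows: BT‑20, SKBR3 and Hs68 at 1.5×10⁵; BT‑474 at 3.0×10⁵; MCF 10A at 4.0×10⁵; MDA‑MB‑231 at 1.0×10⁵. After 24 h, wells were PBS‑washed twice and exposed to test compound in complete serum‑free medium for 24 h at 37 °C, 5% CO₂. CellTiter‑Blue was added for 3 h and fluorescence read at 560/590 nm. Untreated cells set 100%, 1% Triton X‑100 set 0%. IC50 came from a log(inhibitor)–normalized response fit, using independent cultures on different days.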

BT‐20 = experiment: CellTiter‐Blue cell viability assay; assay type: cell-based, human; settings: read-out: IC50 (µM) BT‐20, 24 h, peptide 0.01 to 100 µM, serum‐free medium
Summary of the method: as §1

BT‐474 = experiment: CellTiter‐Blue cell viability assay; assay type: cell-based, human; settings: read-out: IC50 (µM) BT‐474, 24 h, peptide 0.01 to 100 µM, serum‐free medium
Summary of the method: as §1

SKBR3 = experiment: CellTiter‐Blue cell viability assay; assay type: cell-based, human; settings: read-out: IC50 (µM) SKBR3, 24 h, peptide 0.01 to 100 µM, serum‐free medium
Summary of the method: as §1

MCF 10A = experiment: CellTiter‐Blue cell viability assay; assay type: cell-based, human; settings: read-out: IC50 (µM) MCF 10A, 24 h, peptide 0.01 to 100 µM, serum‐free medium
Summary of the method: as §1

Hs68 = experiment: CellTiter‐Blue cell viability assay; assay type: cell-based, human; settings: read-out: IC50 (µM) Hs68, 24 h, peptide 0.01 to 100 µM, serum‐free medium
Summary of the method: as §1

[2] = tested on: human red blood cells (RBCs); experiment: Hemolytic activity; assay type: cell-based; settings: 100 µM peptide, human RBCs 0.25% v/v in PBS pH 7.4, 24 h, 37 °C
Summary of the method: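 Blood spun 1000 g for 10 min at 4 °C and washed three times. RBCs held at 0.25% v/v in PBS pH 7.4 with a peptide series (0.01–100), 24 h at 37 °C with gentle agitation. After spinning 1000 g for 5 min at 4 °C, supernatant hemoglobin read at A415. PBS is 0% and 1% Triton X‐100 is 100%; melittin served as peptide control. % = (A − Aneg)/(Apos − Aneg) × 100.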

MDA‐MB‐231 [3] = experiment: Internalization of CF‐labeled peptide, flow cytometry and confocal microscopy; assay type: cell-based, human; settings: CF‐labeled peptide 1 µM, flow cytometry
Summary of the method: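 Cells seeded 5.0 × 10⁴ per well for 24 h, then washed. Exposed to CF‐labelled peptide (final 1) for 15, 60, 360 and 1440 min at 37 °C, 5% CO₂. Collected and washed; 10 000 cells read by flow cytometry, with autofluorescence subtracted. Duplicates on three independent days.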

Molecule | IC50 (MDA‐MB‐231 [1]) [µM] | IC50 (BT‐20) [µM] | IC50 (BT‐474) [µM] | IC50 (SKBR3) [µM] | IC50 (MCF 10A) [µM] | IC50 (Hs68) [µM] | H max (% hemolysis at the highest concentration tested) [2] [%] | Fluorescence intensity decay with time, MDA‐MB‐231 (MDA‐MB‐231 [3])
CC(C)C[C@H](NC(=O)CNC(=O)[C@H](CC(C)C)NC(=O)[C@H](CC(C)C)NC(=O)[C@H](CCC(N)=O)NC(=O)[C@H](CCCNC(=N)N)NC(=O)[C@H](CC(C)C)NC(=O)[C@@H](NC(=O)[C@H](CC(C)C)NC(=O)[C@H](CCCNC(=N)N)NC(=O)[C@@H](N)CCCNC(=N)N)[C@@H](C)O)C(=O)NCC(=O)N[C@@H](CO)C(=O)N[C@@H](CCCNC(=N)N)C(=O)N[C@@H](CCCNC(=N)N)C(=O)N[C@@H](CCCNC(=N)N)C(=O)N[C@@H](CCCNC(=N)N)C(=O)N[C@@H](CCCNC(=N)N)C(=O)N[C@@H](CO)C(=O)N[C@@H](CCCNC(=N)N)C(N)=O [vCPP0769] (H-RRLTLRQLLGLGSRRRRRSR-NH2) | 9 ± 0.1 | 3.5 ± 1.5 | 37.5 ± 1.7 | 21.1 ± 2 | 55.4 ± 1.7 | 53.4 ± 0.7 | 56.2 ± 1.5 | 
CF‐WRRRYRRWRRRRRWRRRPRR‐amide [CF‐vCPP2319] |  |  |  |  |  |  |  | decreases slowly during 24 h
C[C@H](NC(=O)[C@H](CCCCN)NC(=O)[C@H](Cc1ccc(O)cc1)NC(=O)[C@H](CCCCN)NC(=O)[C@H](CCCCN)NC(=O)[C@H](CCCCN)NC(=O)[C@H](Cc1ccc(O)cc1)NC(=O)[C@H](CCCNC(=N)N)NC(=O)[C@H](CCCCN)NC(=O)[C@@H](N)CCCCN)C(=O)N[C@@H](Cc1ccc(O)cc1)C(=O)N[C@@H](CCCCN)C(=O)N1CCC[C@H]1C(=O)N[C@@H](Cc1ccc(O)cc1)C(=O)N[C@@H](CCCCN)C(=O)N[C@@H](CCCCN)C(=O)N[C@@H](CCCCN)C(=O)N[C@@H](CCCCN)C(=O)N[C@@H](CCCCN)C(=O)N[C@@H](Cc1ccccc1)C(N)=O [vCPP0275] (H-KKRYKKKYKAYKPYKKKKKF-NH2) | > 100 | 44.8 ± 1.1 | > 100 | 34 ± 1 | > 100 | > 100 | 14.6 ± 0.9 | 
